Data from ChEMBL document CHEMBL1141446, “Uncovering biosynthetic potential of plant-associated fungi: effect of culture conditions on metabolite production by Paraphaeosphaeria quadriseptata and Chaetomium chiversii” (J Nat Prod, 2007).
Calls of active or inactive are those of the source. No cut-off for these calls is given here.

What was measured:
SF-268 = test: Antiproliferative activity against human SF268 cells by MTT assay; assay type: functional, cell-based
Summary of the method: (§1)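 Cells were exposed for 72 h to serial dilutions of test compound in RPMI 1640 supplemented with 10% fetal bovine serum. Viability was read by MTT assay, and IC50 was taken as the concentration giving 50% inhibition of proliferation/survival. A positive control was run alongside.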

MCF7 = test: Antiproliferative activity against human MCF7 cells by MTT assay; assay type: functional, cell-based; summary of the method: as §1
NCI-H460 = test: Antiproliferative activity against human NCI-H460 cells by MTT assay; assay type: functional, cell-based; summary of the method: as §1
Mus musculus = species on record: Mus musculus; test: Induction of heat shock in mouse 3T3-Y9/B12 reporter cells at 5 uM by heat shock induction assay; assay type: functional

SMILES | IC50 (MCF7) [nM] | IC50 (NCI-H460) [nM] | IC50 (SF-268) [nM] | Activity (Mus musculus)
C[C@@H]1C[C@H]2O[C@@H]2C[C@H](O)/C=C/C(=O)Cc2cc(O)cc(O)c2C(=O)O1 | 150 | 300 | 550 | Active
COc1cccc2c1C(=O)c1c(O)c3c(c(O)c1C2=O)C[C@@](O)(C(=O)CO)C[C@@H]3O[C@H]1C[C@H](N)[C@H](O)[C@H](C)O1 [DOXORUBICIN] | – | 10 | – | –
C[C@@H]1C[C@H]2O[C@@H]2/C=C\C=C\C(=O)Cc2c(Cl)c(O)cc(O)c2C(=O)O1 | – | – | – | Active

The next lines start with results.

IC50 (MCF7) [nM] | IC50 (NCI-H460) [nM] | SMILES | IC50 (SF-268) [nM] | Activity (Mus musculus)
600 | 350 | C[C@@H]1C[C@H]2O[C@@H]2/C=C\C=C\C(=O)Cc2cc(O)cc(O)c2C(=O)O1 [MONOCILLIN I] | 720 | Active
400 | 500 | C[C@@H]1C[C@H]2O[C@@H]2CC/C=C/C(=O)Cc2cc(O)cc(O)c2C(=O)O1 [MONOCILLIN III] | 300 | Active
